How the values were obtained:
[1] = test system: Bone; test: Biodistribution in ICR mouse bone at 370 kBq, iv after 120 mins by gamma-counting analysis; format: ADME, organism-based, Bone element; settings: in vivo, 2 h
In short: (§1)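 Male ICR mice (n = 5 per group) got 370 kBq tracer in 0.1 mL saline by iv injection. They were decapitated at 2, 30, 60 or 120 min, and organs were weighed and γ-counted. %ID/g was found against diluted aliquots of the injected dose, decay-corrected, and given as mean ± SD.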

[2] = test system: Lung; test: Biodistribution in ICR mouse lung at 370 kBq, iv after 120 mins by gamma-counting analysis; format: ADME, organism-based; settings: in vivo, 2 h; in short: as §1
[3] = test system: Heart; test: Biodistribution in ICR mouse heart at 370 kBq, iv after 120 mins by gamma-counting analysis; format: ADME, organism-based; settings: in vivo, 2 h; in short: as §1
[4] = Ratio of drug uptake from ICR mouse brain to blood after 60 mins; format: ADME, tissue-based; settings: brain and blood
[5] = test system: Muscle tissue; test: Biodistribution in ICR mouse muscle at 370 kBq, iv after 60 mins by gamma-counting analysis; format: ADME, organism-based; settings: in vivo, 1 h
In short: (§2)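 Male ICR mice, n = 5 per time point, given the radiotracer in saline (370 kBq, 0.1 mL) by intravenous injection. Killed by decapitation at 2, 30, 60 or 120 min. Organs were excised, weighed and gamma-counted with decay correction. Uptake is expressed as % injected dose per gram of wet tissue against diluted standards of the injected material; stomach and intestine are expressed as % injected dose per organ. Mean ± SD.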

[6] = test system: Intestine; test: Biodistribution in ICR mouse intestine assessed per organ at 370 kBq, iv after 60 mins by gamma-counting analysis; format: ADME, organism-based; settings: in vivo, 1 h
In short: (§3)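 Male ICR mice (n = 5) got 370 kBq iv in 0.1 mL saline and were decapitated at 2, 30, 60 or 120 min. Whole intestine was γ-counted and expressed as percent injected dose per organ, decay-corrected, mean ± SD.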

[7] = test system: Spleen; test: Biodistribution in ICR mouse spleen at 370 kBq, iv after 60 mins by gamma-counting analysis; format: ADME, organism-based; settings: in vivo, 1 h; in short: as §2
[8] = test system: Liver; test: Biodistribution in ICR mouse liver at 370 kBq, iv after 60 mins by gamma-counting analysis; format: ADME, organism-based; settings: in vivo, 1 h; in short: as §1
[9] = test system: Heart; test: Biodistribution in ICR mouse heart at 370 kBq, iv after 60 mins by gamma-counting analysis; format: ADME, organism-based; settings: in vivo, 1 h; in short: as §1
[10] = test system: Bone; test: Biodistribution in ICR mouse bone at 370 kBq, iv after 30 mins by gamma-counting analysis; format: ADME, organism-based, Bone element; settings: in vivo, 0.5 h; in short: as §1
[11] = Ratio of drug uptake from ICR mouse brain to blood after 30 mins; format: ADME, tissue-based; settings: brain and blood
[12] = test system: Intestine; test: Biodistribution in ICR mouse intestine assessed per organ at 370 kBq, iv after 30 mins by gamma-counting analysis; format: ADME, organism-based; settings: in vivo, 0.5 h; in short: as §3
[13] = test system: Kidney; test: Biodistribution in ICR mouse kidney at 370 kBq, iv after 30 mins by gamma-counting analysis; format: ADME, organism-based; settings: in vivo, 0.5 h; in short: as §1
[14] = test system: Lung; test: Biodistribution in ICR mouse lung at 370 kBq, iv after 30 mins by gamma-counting analysis; format: ADME, organism-based; settings: in vivo, 0.5 h; in short: as §1
[15] = test system: Liver; test: Biodistribution in ICR mouse liver at 370 kBq, iv after 30 mins by gamma-counting analysis; format: ADME, organism-based; settings: in vivo, 0.5 h; in short: as §1
[16] = test system: Blood; test: Biodistribution in ICR mouse blood at 370 kBq, iv after 30 mins by gamma-counting analysis; format: ADME, organism-based; settings: in vivo, 0.5 h; in short: as §1
[17] = test system: Lung; test: Biodistribution in ICR mouse lung at 370 kBq, iv after 2 mins by gamma-counting analysis; format: ADME, organism-based; settings: in vivo; in short: as §1
[18] = test system: Kidney; test: Biodistribution in ICR mouse kidney at 370 kBq, iv after 2 mins by gamma-counting analysis; format: ADME, organism-based; settings: in vivo; in short: as §1
[19] = test system: Spleen; test: Biodistribution in ICR mouse spleen at 370 kBq, iv after 2 mins by gamma-counting analysis; format: ADME, organism-based; settings: in vivo; in short: as §2
[20] = test system: Heart; test: Biodistribution in ICR mouse heart at 370 kBq, iv after 2 mins by gamma-counting analysis; format: ADME, organism-based; settings: in vivo; in short: as §1
[21] = test system: Bone; test: Biodistribution in ICR mouse bone at 370 kBq, iv after 60 mins by gamma-counting analysis in presence of haloperidol relative to control; format: ADME, organism-based, Bone element; settings: in vivo, 1 h
In short: (§4)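 Male ICR mice (n = 5) got saline or haloperidol (0.1 mL, 1.0 mg/kg) via tail vein 5 min before 370 kBq tracer iv. Tissues were taken 60 min later and γ-counted as %ID/g (intestine as %ID/organ). Control and blocked groups were compared by two-tailed independent Student's t test, p ≤ 0.05.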

[22] = test system: Muscle tissue; test: Biodistribution in ICR mouse muscle at 370 kBq, iv after 60 mins by gamma-counting analysis in presence of haloperidol relative to control; format: ADME, organism-based; settings: in vivo, 1 h
In short: (§5)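 Male ICR mice, n = 5 per group, received saline (0.1 mL) or haloperidol (0.1 mL, 1.0 mg/kg) via tail vein 5 min before the radiotracer (370 kBq, 0.1 mL, iv). Killed by decapitation at 60 min. Tissues were excised, weighed and gamma-counted. Values are % ID/g (stomach as % ID/organ) and percent change versus saline controls, compared by two-tailed independent Student's t test, p ≤ 0.05.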

[23] = test system: Lung; test: Biodistribution in ICR mouse lung at 370 kBq, iv after 60 mins by gamma-counting analysis in presence of haloperidol relative to control; format: ADME, organism-based; settings: in vivo, 1 h; in short: as §5
[24] = test system: Liver; test: Biodistribution in ICR mouse liver at 370 kBq, iv after 60 mins by gamma-counting analysis in presence of haloperidol relative to control; format: ADME, organism-based; settings: in vivo, 1 h; in short: as §4
[25] = test system: Rattus norvegicus; test: Biodistribution in Sprague-Dawley rat olfactory bulb at 23 MBq, iv after 60 mins by microPET imaging/CT study in presence of haloperidol; format: ADME, organism-based; settings: in vivo, 1 h
In short: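 Sprague-Dawley rats under isoflurane (1.5–2.5%) in oxygen received 23 MBq radiotracer (0.2 mL saline) via tail vein. Blocking animals were pre-injected with haloperidol (0.2 mL, 1 mg/kg) 5 min before the tracer. MicroPET emission was acquired for 30 min starting 60 min post-injection, followed by a 5 min CT scan; images were summed over 60–90 min.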

[26] = test system: Nucleic Acid; test: Ratio of drug uptake in Sprague-Dawley rat frontal cortex to cerebellum at 12.2 MBq, iv after 60 mins by autoradiography; format: ADME, organism-based; settings: in vivo, 1 h
[27] = Drug uptake in Sprague-Dawley rat white matter at 12.2 MBq, iv after 60 mins by autoradiography; format: ADME, organism-based; settings: in vivo, 1 h
In short: (§6)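 [¹⁸F]-labelled tracer (0.2 mL, 12.2 MBq) given intravenously to conscious Sprague-Dawley rats (n = 3). Each rat was killed by cervical dislocation 60 min after injection. The brain was removed and frozen in liquid nitrogen, and 20 μm coronal sections were cut on a cryostat for ex vivo autoradiography of regional radioactivity.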

[28] = test system: Cortex; test: Drug uptake in Sprague-Dawley rat cortex at 12.2 MBq, iv after 60 mins by autoradiography; format: ADME, organism-based; settings: in vivo, 1 h; in short: as §6
[29] = test system: Brain; test: Biodistribution in ICR mouse brain assessed as reduction in radiotracer uptake at 370 kBq, iv after 60 minutes by gamma-counting analysis in presence of fluvoxamine; format: ADME, organism-based; settings: in vivo, 1 h
In short: (§7)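 Male ICR mice got saline or a blocker (haloperidol, (S)-(−)-raclopride, fluvoxamine or tamoxifen; 0.1 mL, 2.2 μmol/kg) via tail vein 5 min before 370 kBq tracer iv. Brain was γ-counted at 60 min and compared with saline controls by two-tailed Student's t test, p ≤ 0.05.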

[30] = test system: Brain; test: Biodistribution in ICR mouse brain assessed as reduction in radiotracer uptake at 370 kBq, iv after 60 minutes by gamma-counting analysis in presence of (S)-(-)raclopride; format: ADME, organism-based; settings: in vivo, 1 h; in short: as §7

| SMILES | Drug uptake [1] | Drug uptake [2] | Drug uptake [3] | Kp at 1 h [4] | Drug uptake [5] | Drug uptake [6] | Drug uptake [7] | Drug uptake [8] | Drug uptake [9] | Drug uptake [10] | Kp at 0.5 h [11] | Drug uptake [12] | Drug uptake [13] | Drug uptake [14] | Drug uptake [15] | Drug uptake [16] | Drug uptake [17] | Drug uptake [18] | Drug uptake [19] | Drug uptake [20] | also measured |
| --- | --- | --- | --- | --- | --- | --- | --- | --- | --- | --- | --- | --- | --- | --- | --- | --- | --- | --- | --- | --- | --- |
| [18F]CCOCCOCCOc1ccc(CN2CCC3(CC2)OCc2ccccc23)cc1 | 5.28 % ID/g | 3.16 % ID/g | 3.25 % ID/g | 1.4 | 2.64 % ID/g | 4.68 %ID | 5.43 % ID/g | 6.32 % ID/g | 3.43 % ID/g | 4.1 % ID/g | 1.8 | 6.72 %ID | 5.09 % ID/g | 4.46 % ID/g | 8.67 % ID/g | 2.96 % ID/g | 20.68 % ID/g | 16.45 % ID/g | 5.35 % ID/g | 7.69 % ID/g | Drug uptake [21]: -26%; Drug uptake [22]: 17%; Drug uptake [23]: 6%; Drug uptake [24]: -36% |
| [18F]CCOc1ccc(CN2CCC3(CC2)OCc2ccccc23)cc1 | 6.13 % ID/g | 16.2 % ID/g | 8.54 % ID/g | 11.4 | 4.41 % ID/g | 7.81 %ID | 8.52 % ID/g | 13.87 % ID/g | 10.74 % ID/g | 3.3 % ID/g | 12.9 | 8.02 %ID | 13.16 % ID/g | 25.89 % ID/g | 15.3 % ID/g | 0.72 % ID/g | 47.91 % ID/g | 18.76 % ID/g | 4.84 % ID/g | 21.71 % ID/g | Drug uptake [25]: Active; Ratio [26]: 1.5; Drug uptake [27]: Active; Drug uptake [28]: Active; Drug uptake [29]: Active; Drug uptake [30]: Active; Drug uptake [21]: 18%; Drug uptake [22]: -20%; Drug uptake [23]: -76%; Drug uptake [24]: -64% |

Source: ChEMBL document CHEMBL2346503, “Synthesis and evaluation of novel (18)F-labeled spirocyclic piperidine derivatives as σ1 receptor ligands for positron emission tomography imaging” (J Med Chem, 2013)
